Experimental data: ChEMBL document CHEMBL1139031, “Synthesis and insecticidal activity of fluorinated 2-(2,6-dichloro-4-trifluoromethylphenyl)-2,4,5,6-tetrahydrocyclopentapyrazoles” (Bioorg Med Chem Lett, 2006)
pIC50: −log10 of the molar value.

Key:
[1] = biological target: T1, GABA receptor subunit (Musca domestica, UniProt Q75NA5); assay: Displacement of [3H]EBOB from housefly neuronal membrane GABA receptor
T1 sequence (Q75NA5 whole entry): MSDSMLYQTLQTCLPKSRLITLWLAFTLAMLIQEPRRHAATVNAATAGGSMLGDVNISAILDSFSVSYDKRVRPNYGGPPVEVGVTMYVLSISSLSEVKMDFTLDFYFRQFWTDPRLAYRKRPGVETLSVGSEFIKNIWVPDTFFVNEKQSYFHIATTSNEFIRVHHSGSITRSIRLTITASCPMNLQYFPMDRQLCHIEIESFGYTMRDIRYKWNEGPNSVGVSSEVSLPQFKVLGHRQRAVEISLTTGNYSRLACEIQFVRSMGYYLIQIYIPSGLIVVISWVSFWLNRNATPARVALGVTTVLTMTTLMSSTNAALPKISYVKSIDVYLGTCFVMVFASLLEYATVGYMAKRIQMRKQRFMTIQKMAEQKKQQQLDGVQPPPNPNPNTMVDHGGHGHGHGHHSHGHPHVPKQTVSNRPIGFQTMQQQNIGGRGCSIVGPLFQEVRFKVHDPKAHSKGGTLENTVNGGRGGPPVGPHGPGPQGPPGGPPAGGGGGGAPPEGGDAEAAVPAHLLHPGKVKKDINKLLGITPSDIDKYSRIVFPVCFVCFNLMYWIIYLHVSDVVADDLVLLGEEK
How it was run: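 Housefly neuronal membranes (0.5–1.0 mg/mL in added buffer) with 5.2 nM [3H]EBOB in ice-cold 10 mM phosphate, 300 mM NaCl, pH 7.5; DMSO compound solutions. Incubated 45 min at 24 °C, then filtered on polyethylenimine-soaked glass fiber; bound radioactivity counted. Membrane-free wells served as controls. Actives were retested at 24–48 final concentrations, and IC50 was taken at 50% of maximal inhibition.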

[2] = tested on: Ctenocephalides felis; assay: Insecticidal activity against ARC sensitive homozygous alanine A/A flea at 100 mM by contact assay; type: functional
How it was run: (§1)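 Contact vial assay with cat fleas of the cyclodiene-resistant homozygous serine (CO) or sensitive homozygous alanine (ARC) strain. Compound in DMSO was dried onto a glass-fiber disk for 24–48 h, and a DMSO-only disk was the control. Twenty newly emerged fleas, sedated at 0–4 °C, were sealed in each vial and held in the dark. Dead fleas were counted after 24 h, and percentage mortality was calculated.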

[3] = Selectivity for housefly GABA receptor over mouse GABA receptor
[4] = biological target: GABA-A receptor; anion channel; assay: Binding affinity to mouse brain GABA receptor
How it was run: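 Displacement of [3H]EBOB (5.2 nM, 38 Ci/mmol) from neuronal membranes (0.5–1.0 mg/mL), housefly or mouse brain, in ice-cold 10 mM phosphate, 300 mM NaCl, pH 7.5. Compound added from DMSO. Membrane-free wells served as controls. Incubated 45 min at 24 °C, then filtered on polyethylenimine-soaked glass fiber and bound radioactivity counted. IC50 (50% of maximal inhibition) taken from 24–48 concentrations.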

[5] = tested on: Ctenocephalides felis; assay: Insecticidal activity against cyclodiene resistant allele-homozygous serine S/S flea by contact assay; type: functional; how it was run: as §1
[6] = tested on: Musca domestica; assay: Insecticidal activity against housefly by contact assay; type: functional; set-up: concentration or dose not given beside the values
How it was run: (§2)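 Newly emerged houseflies were CO2-sedated and fed 10% sucrose for 2–4 h. Compound in DMSO with isopropanol was rolled to coat glass tubes and air-dried for 24–48 h, with a DMSO-only control. Twenty flies, sedated by refrigeration at 0–4 °C, were placed in each tube. Healthy, moribund and dead flies were counted after 24 h.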

[7] = species: Mus musculus; assay: Clearance in mouse; type: ADME, organism-based; settings: in vitro
[8] = (§3) Half life in dog liver microsome; type: ADME, Canis lupus familiaris; settings: liver microsomes
[9] = species: Mus musculus; assay: (§4) Half life in mouse liver microsome; type: ADME; settings: microsomes
[10] = species: Canis familiaris; assay: Clearance in dog; type: ADME, organism-based, Canis lupus familiaris; settings: in vitro
[11] = tested on: Musca domestica; assay: Insecticidal activity against housefly at 100 mM by contact assay; type: functional; settings: for LC50: Musca domestica, read-out: LD50 (the source's name); how it was run: as §2
[12] = species: Canis familiaris; assay: as §3; type: ADME, Canis lupus familiaris; settings: microsomes
[13] = as §4; type: ADME; settings: liver microsomes
[14] = tested on: Ctenocephalides felis; assay: Insecticidal activity against heterozygous S/A flea by contact assay; type: functional
[15] = tested on: Ctenocephalides felis; assay: Insecticidal activity against cyclodiene resistant allele-homozygous serine S/S flea at 100 mM by contact assay; type: functional; how it was run: as §1
[16] = read-out: LD50 (the source's name)

Row | Compound | pIC50 [1] | Activity [2] | selectivity ratio [3] | pIC50 [4] | LC50 [5, 16] | Activity [6] | Activity [15] | other results
1 | FC(F)(F)c1cc(Cl)c(-n2cc3c(n2)CC(F)(F)C3(F)F)c(Cl)c1 | > 7.00 | 100% | > 0.5 | 7.30 | < 500 µM |  |  | 
2 | CC1(O)c2cn(-c3c(Cl)cc(C(F)(F)F)cc3Cl)nc2CC1(F)F (stereo unspecified) |  | 100% | 23 | 5.64 | 10000 µM | 72% |  | CL [7]: Stable; half-life [8]: 8.45 h; T1/2 [9]: Stable; CL [10]: 296.9 pmol/min/mg
3 | FC(F)(F)c1cc(Cl)c(-n2cc3c(n2)CCC3(F)F)c(Cl)c1 | < 7.00 | 100% | < 10 | 6.00 | 1000 µM |  |  | LC50 [11]: 88000 µM
4 | CC1(O)c2cn(-c3c(Cl)cc(C(F)(F)F)cc3Cl)nc2C(F)C1F (stereo unspecified) |  | 100% | > 28 | < 5.00 | 5000 µM | 100% |  | 
5 | FC1CCc2cn(-c3c(Cl)cc(C(F)(F)F)cc3Cl)nc21 (stereo unspecified) | 6.54 | 95% | 10 | 5.54 | 11000 µM | 85% |  | 
6 | FC1Cc2nn(-c3c(Cl)cc(C(F)(F)F)cc3Cl)cc2C1(F)F (stereo unspecified) | > 7.00 | 100% | > 10 | 6.00 | 1000 µM | 100% |  | CL [7]: 109.2 pmol/min/mg; T1/2 [12]: Stable; half-life [13]: 1.08 h; CL [10]: Stable
7 | FC1c2nn(-c3c(Cl)cc(C(F)(F)F)cc3Cl)cc2C(F)(F)C1F (stereo unspecified) |  | 100% |  | 6.76 | < 500 µM |  |  | LC50 [11]: 400 µM
8 | FC1Cc2cn(-c3c(Cl)cc(C(F)(F)F)cc3Cl)nc2C1F (stereo unspecified) | 6.70 | 100% | 5 | 6.00 |  |  |  | LC50 [11]: 79000 µM; CL [7]: 255.1 pmol/min/mg; T1/2 [12]: Stable; half-life [13]: 0.373 h; CL [10]: Stable
9 | O=C1CCc2nn(-c3c(Cl)cc(C(F)(F)F)cc3Cl)cc21 | 6.33 | 16.5% | 42 | 4.70 |  |  |  | LC50 [11]: 81000 µM
10 | FC1(F)Cc2cn(-c3c(Cl)cc(C(F)(F)F)cc3Cl)nc2C1 | 6.70 | 100% | 1 | 6.76 | 2000 µM | 87.9% |  | 
11 | CC1CCc2nn(-c3c(Cl)cc(C(F)(F)F)cc3Cl)cc21 (stereo unspecified) | 7.52 | 100% | 126 | 5.42 |  |  |  | Activity [11]: 10%; LC50 [14]: 3000 µM; LC50 ([5]; read-out: LC50): 10000 µM
12 | O=C1c2cn(-c3c(Cl)cc(C(F)(F)F)cc3Cl)nc2CC1F (stereo unspecified) | 6.49 | 95.4% | 10 | 5.49 |  | 57.5% | 10.8% | 
13 | FC1CCc2nn(-c3c(Cl)cc(C(F)(F)F)cc3Cl)cc21 (stereo unspecified) | 5.77 |  | > 5 | < 5.00 |  | 7% | 36% | 
14 | FC(F)(F)c1cc(Cl)c(-n2cc3c(n2)C(F)(F)CC3)c(Cl)c1 |  | 100% |  | 5.55 | 15000 µM |  |  | 
15 | O=C1CC(F)(F)c2nn(-c3c(Cl)cc(C(F)(F)F)cc3Cl)cc21 |  | 40% |  |  |  | 6% | 1% | 
16 | COC1(C)c2cn(-c3c(Cl)cc(C(F)(F)F)cc3Cl)nc2CC1F (stereo unspecified) | 7.00 | 100% | 120 | 4.92 | 1800 µM |  |  | CL [7]: 34.1 pmol/min/mg; T1/2 [12]: Stable; half-life [13]: 2.42 h; CL [10]: Stable
17 | FC(F)(F)c1cc(Cl)c(-n2cc3c(n2)CCC3)c(Cl)c1 |  | 100% | 19 | 5.80 |  |  |  | Activity [11]: 30%; LC50 [14]: 7000 µM; LC50 ([5]; read-out: LC50): 8000 µM
18 | COC1CC(F)(F)c2nn(-c3c(Cl)cc(C(F)(F)F)cc3Cl)cc21 (stereo unspecified) |  | 100% |  | 5.43 |  | 22% | 3% | 
19 | O=C1c2cn(-c3c(Cl)cc(C(F)(F)F)cc3Cl)nc2CC1(F)F |  | 40% |  |  |  | 6% | 1% | 
20 | CC1(F)CC(F)(F)c2nn(-c3c(Cl)cc(C(F)(F)F)cc3Cl)cc21 (stereo unspecified) |  | 100% |  | < 5.00 |  | 16.7% | 3% | 
21 | FC(F)(F)c1cc(Cl)c(-n2cc3c(n2)C(F)(F)CC3(F)F)c(Cl)c1 | 7.13 | 100% | 4 | 6.52 |  | 93.9% | 60.7% | 
